Measured values reported in the EternaBench riboswitch data.

System: MS2 coat protein
Test: apparent Kd, MS2 coat protein; higher = weaker binding; RNA-MaP array; FMN 200 µM where present
Procedure, shortened: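 Designs on Illumina sequencing-chip clusters, transcribed by stalled E. coli RNA polymerase, were exposed to SNAP-549-labelled MS2 coat protein in doubling steps from 0.7 or 1.5 nM up to 3 µM, without and then with constant ligand. The buffer held 100 mM Tris-HCl pH 7.5, 80 mM KCl, 4 mM MgCl2, BSA, DTT, yeast tRNA and Tween-20. Apparent Kd values are medians of filtered per-cluster binding-curve fits to green signal normalised to red-channel RNA signal and control-cluster median Fmax.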

[1] = designed as: OFF switch for flavin mononucleotide, no ligand
[2] = ligand present: flavin mononucleotide, designed as: OFF switch for flavin mononucleotide
[3] = designed as: ON switch for flavin mononucleotide, no ligand
[4] = ligand present: flavin mononucleotide, designed as: ON switch for flavin mononucleotide

Sequence	apparent Kd [1] [nM]	apparent Kd [2] [nM]	apparent Kd [3] [nM]	apparent Kd [4] [nM]
GCACGGUAAGUGAGGAUAUACCUCUGGAUACAGAGGUAGAAGGCACAUGAGGAUCACCCAUGUUCCUGCCGUGC	17.2	92.9		
GCACUGGAUGUAGGAUAUCAGGACGAUAAGUCCUGAGAAGGACAUGAGGAUCACCCAUGUAAAACUCCACCAGUGCAUAAUAUA	13.1	17.9		
GCACUGGAUGUAGGAUAUCAGGACGAUAAGUCCUGAGAAGGACAUGAGGAUCACCCAUGUACCUCAAACCAGUGCUAUAAUAUA	15.1	30		
GCACUGGCAGGAUAUACAUGAGGAUCACCCAUGUGACCCUUGAAGUACUCGCGUACUCGUAGAAGGGCCUGUGC	102	520		
GCACUUGCGUAGAAGGUACUAUAUAAUACACUGUAAGGAUAUACAUACAUGAGGAUCACCCAUGUAAAUGGAAUUUGCAAGUGC			6.62	6.49
GCAGACGUGGUGAGGAUAUGCUCUACCUCGGUAGAGCAGAAGGCACAUGAGGAUCACCCAUGUGACUCCUCAUC	18.6	19.2		
GCAGAGCCUGACAUGAGGAUCACCCAUGUUAGAUUGUUAUGUCAGGAUAUUGUCUAGCAACUAGACAAGAAGGGAUGCUCUGCG			341	27.8
GCAGCACAGUUUUACAUGAGGAUCACCCAUGUCGAUUGUUAUGAGGAUAUGCAUCGUAUGAAGAUGCAGAAGGCAUUGUGCUGC			6.96	5.5
GCAGCGCCUGACAUGAGGAUCACCCAUGUUAGAUUGUUAAGUCAGGAUAUAGUCUAGAAACUAGACUAGAAGGGAUUUGCUGCU			9.08	6.83
GCAGCUCCUGACAUGAGGAUCACCCAUGUUUAAUUAUUAAAUCAGGAUAUCCUCUCGAAACGAGAGGAGAAGGGAUAAGCUGCU			4.83	5.33
GCAGGUUAAGUCAGGAUAUACCUAUGGAUACAUAGGUAGAAGGGACAUGAGGAUCACCCAUGUGACUCGCCUGC	26.9	95.8		
GCAUACAUUCGAGGAUAUCGGUGAACAAAUUAACGAGAAGGCGAUAGAAUGUUUCAUCUUAUGAACAUGAGGAUCACCCAUGUA			39.3	27.9
GCAUCCAAUGUGAGGAUAUACCUCUGGAUACAUAGGUAGAAGGCACAUGAGGAUCACCCAUGUUCCUAGGAUGC	44.6	222		
GCCAGAGCAGGAUAUUCAAUAAUCCACAUGAGGAUCACCCAUGUCUAGCGAAAGCUAGAGGGAGAAGGGCUCUGGC	79.3	33.7		
GCCAGAGCAGGAUAUUCAAUAUCACACAUGAGGAUCACCCAUGUCCGGCGAAAGCUGGAGGGAGAAGGGCUCUGGC	62.6	18.7		
GCCAGGAUGUGAGGAUAUGCUGAGGAUAACUCAGCAGAAGGCACAUGAGGAUCACCCAUGUAAACCUAUAAUAAAUACCCUGGC	12.1	24.4		
GCCAGGCAUGUAGGAUAUCCAUUGCGUCGCGUUGGAGAAGGGCAGCACACAUGAGGAUCACCCAUGUGGUCACCCAUGUAGUGU	612	594		
GCCAUCGCAUGAGGAUAUGCUCGGGUUUCCCGAGCAGAAGGCAUGUAAUAAGACAUGAGGAUCACCCAUGUAGUUAAGAUGGCA			7.48	5.3
GCCAUCGCAUGAGGAUAUGGUCUGGUUUCCAGACCAGAAGGCAUGUCAUAAGACAUGAGGAUCACCCAUGUAGUUAAGAUGGCA			714	47.7
GCCAUCGUAUGAGGAUAUGCUCCGGUUUCCGGAGCAGAAGGCAUGUCAUAAGACAUGAGGAUCACCCAUGUAGUUAAGAUGGCA			135	9.66
GCCCGUGCGGAGGAUAUUGAUAUCCCAGUCUAUCAAGAAGGCUGCACAUGAGGAUCACCCAUGUGACCUGUGCU	18.8	51.7		
GCCGAACAUGAGGAUCACCCAUGUCUGGGUAAUCAAGGAUAUGGGAAGGCUUUGCCAUGACCAGAAGGUGGUUAUC			209	23.1
GCCGGAGCAGGAUAUCUAAUAUAUCACAUGAGGAUCACCCAUGUCCAGCGAAAGCUGGAGGGAGAAGGGCUCUGGC	164	44.4		
GCCGUACAUGAGGAUCACCCAUGUCAGGAUAUUUAGCACUCGGAAUUUCCGAGAGGUCAAAGAAGGGACAUUGC	17.5	26.9		
GCCUCACAUGAGGAUCACCCAUGUCAGGAUAUAGGAGAUGGCAGAAAUCCUACCAUCGCUAGAAGGGACUGGCA	43.4	76.4		
GCCUCACAUGAGGAUCACCCAUGUCAGGAUAUGCCGAUCUUAUGGUCUGGUACGACGAGCAGAAGGGACAUGCA	19.5	57.9		
GCCUCAUAGUAGAAGGGACUUUUACAGUAAUGUUUUUAGUGUAAAUAACAUGAGGAUCACCCAUGUCAGGAUAUACUAAGAGGC	5.82	6.35		
GCCUGCUGGCGAGGAUAUUCUGUGCGGUUCCAGCUCGUGUCUGUUACAUGAGGAUCACCCAUGUGGGAGAAGGUGUCUGUGGCC	6	5.73		

Sequence	apparent Kd [1] [nM]	apparent Kd [2] [nM]	apparent Kd [3] [nM]	apparent Kd [4] [nM]
GCCUUAUUGGUCAGGAUAUACAUUUGUUACUCUUUGUAGAAGGGACAUGAGGAUCACCCAUGUACAUUACAUUC	20.8	33.5		
GCCUUGUCAGGAUAUCCGCGCGGGUGGCGCAUGCACUGCGUGGAGAAGGGACAUGAGGAUCACCCAUGUGCGUA	89.2	317		
GCGACGAAAGUCGAACGAUGUAGCAGAAGGACAUGAGGAUCACCCAUGUCAGCUGUAACAGCCAUGUAGGAUAUGCUACAUCGA	4.26	5.11		
GCGACGAAAGUCGAACGAUGUAGCAGAAGGACAUGAGGAUCACCCAUGUCAGCUGUAACAGCCAUGUAGGAUAUGCUACAUCGU	4.18	5.27		
GCGAUUGCGUAGAAGGUACUAUAAAAUACACUGUAAGGAUAUACAAACAUGAGGAUCACCCAUGUAAAUGGAAUUUGCAAUCGC			7.8	6.43
GCGCCAUCGUGAGAUGGCGUACCAACAUGAGGAUCACCCAUGUAGGAUAUCGAUUGCUUUGCAGUCGAGAAGGGCAUGAUAAGU	22	28.4		
GCGCGCGCAGGAUAUACAUGAGGAUCACCCAUGUAGCGCGCGCGUAUUUGUGUGUGUUGUAGAAGGGUGUGUGU	20	18.2		
GCGGAGGGUACAGGAUAUCGUCCUUAGUUGGUACGAGAAGGGUAGCGCUGCCACAUGAGGAUCACCCAUGUGCCCAAACUAAAA			159	201
GCGGGUCCGGAGAAGGGUACCGUGGGUAUGAUACAUGAGGAUCACCCAUGUACAGGAUAUCCGGCAAAGAUGUGGCUAAGAGGG	257	34.5		
GCGGUAUUGUAAGGAUAUACUCUGUGAUGAAGAGUAGAAGGUACUUACAUGAGGAUCACCCAUGUUUUUCGUAAAAGUUACCGC			16.2	10.6
GCGGUCAACGUAGGAUAUCUUCAGCCACAGCACAUUGCUGUACAUGAGGAUCACCCAUGUCCUGGAGAGAAGGACGGACGGCAG			179	35.3
GCGUAACAUGAGGAUCACCCAUGUACCCGAGAAUUCGGGUGUAGAAGGGUGACCGGUCGUUUGGCACAGGAUAUACACGCUGUG			37.1	11.5
GCGUAAUAGGUGUAGCUAGUCGUGCAAGAAGGGUGGUGAACAUGAGGAUCACCCAUGUGGUCAGUACAGGAUAUUGCUAUACGC			542	130
GCGUACUGAGGAUAUACAUGAGGAUCACCCAUGUUUCACAGCAUAUGUGAAGUUUUUUGUAGAAGGCAGUAUGC	29.6	163		
GCGUAUUUAAGAUUUAUAAAACAGUCAGAAGGUGAUAAGACGACAUGAGGAUCACCCAUGUAAUUCAAGGAUAUGAAAAUGCGC			48.6	22.1
GCGUCAGAAUUAAUUGUGACAGACAGAAGGCAAUAGUAUGUGUCCGACAUGAGGAUCACCCAUGUUGAGGAUAUGUCUUGACGC	4.76	5.87		
GCGUGACAUGAGGAUCACCCAUGUGAGGAUAUCUGGACACUCUUUAUUUUAGAUGUCCAGAGAAGGCACAUGCU	238	126		
GCGUGUAAUGUAGGAUAUGACACAGGAAACUGGUCAGAAGGACAUGAGGAUCACCCAUGUAAAAUGUUCAAGAAUAACACAUGC	22.9	37.8		
GCGUGUCGUGUAGGAUAUGACACAGGAAACUGGUCAGAAGGACAUGAGGAUCACCCAUGUAAAAUGUUCAAGAAUAACGCAUGC	27.8	39.2		
GCGUUGAACGAGAAGGCCAAUACAUGAGGAUCACCCAUGUUAAGAUGUUUUGGAGGAUAUCGUACGCAUUCAAUAUUGCAACGC	7.63	9.47		
GCGUUGCACGAGAAGGCCAAUACAUGAGGAUCACCCAUGUUAAAAUGUUUUGGAGGAUAUCGAUCAUCUACAAUAAAGCAACGC	12.6	11.6		
GCGUUUGUAUCACAUGUAUUACAUGAGGAUCACCCAUGUUACUAGGAUAUGUAUUAGUAUUUUCAACAGAAGGAGUAAGAACGC	18.8	23.5		
GCUACCAAAGAAGCCAACAUGAGGAUCACCCAUGUAUGUUGGUAGGAUAUCGUAUGCAAAGCAUACGAGAAGGGCUAAGGUAGC			98.8	116
GCUAUAGAUGUAGGAUAUCAUAUAGAAGCUAUGUGAGAAGGACAUGAGGAUCACCCAUGUCAAUGGAUGGAGAGAAGUUAUGGC	75.3	104		
GCUAUUGGCUAAGGAUAUGGAUACAUGAGGAUCACCCAUGUAUUUUUUGUGAUCAUAUAAAUGAUCCAGAAGGUAGCUGUUAGC	21.9	62.1		
GCUCGAUGCGCUGAGCACAUGAGGAUCACCCAUGUAAAAUGUCAGGAUAUUUACGUGCUUUAUGUAGAGAAGGGACUAUCGAGC			60.5	24.1
GCUCGUGGACAGAAGGCGACAUGAGGAUCACCCAUGUUGGCUCGGGUAUGACCAAUCCGCAUGAUCGAGGAUAUGUCUGCGGGC	419	19.2		
